Laboratory results as given in ChEMBL document CHEMBL1135409, “Structure-activity relationships of a novel class of endothelin-A receptor antagonists and discovery of potent and selective receptor antagonist, 2-(benzo[1,3]dioxol-5-yl)-6-isopropyloxy-4-(4-methoxyphenyl)-2H-chromene-3-carboxylic acid (S-1255). 1. Study on structure-activity relationships and …” (J Med Chem, 2002).

Experiments:
[1] = target: T1, Endothelin receptor type B (Sus scrofa, UniProt P35463); test: Binding affinity to endothelin B receptor measured by inhibition of [125I]ET-3 binding recombinant pig ET-B receptor expressed in COS-7 cells; format: cell-based
T1 sequence (P35463 whole entry): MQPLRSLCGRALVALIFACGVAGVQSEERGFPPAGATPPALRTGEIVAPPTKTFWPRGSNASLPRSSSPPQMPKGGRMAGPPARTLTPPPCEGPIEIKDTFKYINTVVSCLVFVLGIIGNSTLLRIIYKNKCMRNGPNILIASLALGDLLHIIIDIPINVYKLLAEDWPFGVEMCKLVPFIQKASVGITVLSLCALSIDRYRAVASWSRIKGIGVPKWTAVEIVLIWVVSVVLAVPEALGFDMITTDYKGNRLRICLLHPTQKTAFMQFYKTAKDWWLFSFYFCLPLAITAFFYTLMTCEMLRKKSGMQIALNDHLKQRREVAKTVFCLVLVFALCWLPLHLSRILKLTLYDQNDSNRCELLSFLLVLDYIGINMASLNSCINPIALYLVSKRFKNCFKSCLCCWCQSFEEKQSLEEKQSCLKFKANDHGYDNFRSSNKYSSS
How it was run: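 COS cells transfected with porcine ETB cDNA, in Hank's solution with 20 mM HEPES and protease inhibitors. Stopped by filtration on GF/C filters presoaked in 1% polyethylenimine, washed with 50 mM Tris-HCl pH 7.4, then counted. Nonspecific binding taken with 0.1 μM ET-3.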

Endothelin-1 receptor = target: T2, Endothelin-1 receptor (Rattus norvegicus, UniProt P26684); test: Binding affinity for endothelin A receptor by inhibition of [125I]ET1 binding in rat aorta smooth muscle cells; format: tissue-based
T2 sequence (P26684 whole entry): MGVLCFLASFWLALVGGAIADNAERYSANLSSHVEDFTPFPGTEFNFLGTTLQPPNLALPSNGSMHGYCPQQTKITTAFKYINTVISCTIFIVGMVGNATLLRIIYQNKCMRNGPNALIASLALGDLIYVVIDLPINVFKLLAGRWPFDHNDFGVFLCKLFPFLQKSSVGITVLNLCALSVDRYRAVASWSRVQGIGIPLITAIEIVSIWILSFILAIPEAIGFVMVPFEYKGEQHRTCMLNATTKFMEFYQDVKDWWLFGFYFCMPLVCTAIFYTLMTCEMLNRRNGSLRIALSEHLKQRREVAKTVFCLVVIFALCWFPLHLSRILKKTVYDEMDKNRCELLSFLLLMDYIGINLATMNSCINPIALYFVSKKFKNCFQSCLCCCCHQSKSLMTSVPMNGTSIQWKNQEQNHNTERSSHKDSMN

[2] = Ratio of inhibitory concentrations at ET-B receptor relative to that of ET-A receptor

| SMILES | IC50 [1] [µM] | IC50 (Endothelin-1 receptor) [µM] | Ratio [2] |
| --- | --- | --- | --- |
| COc1ccc(C2=C(C(=O)O)C(c3ccc4c(c3)OCO4)Oc3c(OC)cccc32)cc1 (stereo unspecified) | 4 |  |  |
| CCCOc1cccc2c1C(c1ccc(OC)cc1)=C(C(=O)O)C(c1ccc3c(c1)OCO3)O2 (stereo unspecified) | 1.8 | 1.2 | 1.5 |
| COc1ccc(C2=C(C(N)=O)C(c3ccc4c(c3)OCO4)Oc3ccc(OC(C)C)cc32)cc1 (stereo unspecified) |  | 0.63 |  |
| O=C(O)C1=Cc2ccccc2OC1c1ccc2c(c1)OCO2 (stereo unspecified) | > 100 | 67 |  |
| CCCCOc1ccc2c(c1)C(c1ccc3c(c1)OCO3)=C(C(=O)O)C(c1ccc(OC)cc1OC)O2 (stereo unspecified) | 0.035 | 0.018 |  |
| CCCCC1=C(C(=O)O)[C@@H](c2ccc3c(c2)OCO3)Oc2ccc(OC(C)C)cc21 | 0.4 | 0.00042 | 950 |
| CCCOC1=C(C(=O)O)C(c2ccc3c(c2)OCO3)Oc2ccccc21 (stereo unspecified) | 10 | 0.16 |  |
| O=C(O)C1=C(c2ccccc2)c2ccccc2OC1c1ccc2c(c1)OCO2 (stereo unspecified) | > 100 | 0.78 |  |
| CC(C)Oc1ccc2c(c1)C(c1ccc(OCc3ccccc3)cc1)=C(C(=O)O)C(c1ccc3c(c1)OCO3)O2 (stereo unspecified) | 0.6 | 0.0063 |  |
| COc1cccc(C2=C(C(=O)O)C(c3ccc4c(c3)OCO4)Oc3ccc(OC(C)C)cc32)c1 (stereo unspecified) | 0.47 | 0.0016 |  |
| CC(C)Oc1ccc2c(c1)C(c1ccc3c(c1)OCO3)=C(C(=O)O)C(c1ccc(C(C)C)cc1)O2 (stereo unspecified) | 2.7 |  |  |
| COc1ccc(CC2=C(C(=O)O)C(c3ccc4c(c3)OCO4)Oc3ccc(OC(C)C)cc32)cc1 (stereo unspecified) |  | 0.00032 |  |
| CCOc1ccc2c(c1)C(c1ccc(OC)cc1)=C(C(=O)O)C(c1ccc3c(c1)OCO3)O2 (stereo unspecified) | 0.4 | 0.0038 | 110 |
| COc1ccc(C2=C(C(=O)O)C(c3ccc4c(c3)OCO4)Oc3ccccc32)cc1 (stereo unspecified) | 1.4 | 0.086 | 16 |
| CC(C)Oc1ccc2c(c1)C=C(C(=O)O)C(c1ccc3c(c1)OCO3)O2 (stereo unspecified) | 52 | 0.33 | 160 |
| CCCCOC1=C(C(=O)O)C(c2ccc3c(c2)OCO3)Oc2ccc(OC)cc21 (stereo unspecified) | 2.3 | 0.25 | 9.2 |
| CCCCC1=C(C(=O)OC)C(c2ccc3c(c2)OCO3)Oc2ccc(OC(C)C)cc21 (stereo unspecified) |  | > 10 |  |
| Cc1ccc(C2=C(C(=O)O)C(c3ccc4c(c3)OCO4)Oc3ccccc32)cc1 (stereo unspecified) | 6.9 | 0.53 |  |
| CC(C)c1ccc(C2=C(C(=O)O)C(c3ccc4c(c3)OCO4)Oc3ccccc32)cc1 (stereo unspecified) | 2.1 | 0.083 |  |
| CCCOc1ccc2c(c1)C(c1ccc3c(c1)OCO3)=C(C(=O)O)C(c1ccc3c(c1)OCO3)O2 (stereo unspecified) | 0.08 | 0.043 |  |
| CCCCC1=C(C(=O)O)C(c2ccc3c(c2)OCO3)Oc2ccc(OC(C)C)cc21 (stereo unspecified) |  |  | 840 |
| CCCCCOC1=C(C(=O)O)C(c2ccc3c(c2)OCO3)Oc2ccccc21 (stereo unspecified) | 1.1 | 0.029 |  |

| SMILES | IC50 [1] [µM] | IC50 (Endothelin-1 receptor) [µM] | Ratio [2] |
| --- | --- | --- | --- |
| COc1ccc(C2=C(C(=O)NS(C)(=O)=O)C(c3ccc4c(c3)OCO4)Oc3ccc(OC(C)C)cc32)cc1 (stereo unspecified) |  | 0.0018 |  |
| COc1ccc(C2=C(C(=O)O)C(c3ccc4c(c3)OCO4)Oc3ccc(OC(C)C)cc32)cc1 (stereo unspecified) |  | 0.00051 |  |
| CC(C)Oc1ccc2c(c1)C(c1ccc3c(c1)OCO3)=C(C(=O)O)C(c1ccc3c(c1)OCO3)O2 (stereo unspecified) | 0.17 | 0.0032 |  |
| CCOC1=C(C(=O)O)C(c2ccc3c(c2)OCO3)Oc2ccc(OC(C)C)cc21 (stereo unspecified) | 2.8 | 0.0022 |  |
| CCCCCCCCCCOC1=C(C(=O)O)C(c2ccc3c(c2)OCO3)Oc2ccc(OC(C)C)cc21 (stereo unspecified) | 7.6 | 0.13 |  |
| COc1ccc(C2=C(C(=O)O)C(c3ccc4c(c3)OCO4)Oc3ccc(C(C)C)cc32)cc1 (stereo unspecified) | 0.19 | 0.11 | 1.7 |
| CCCOc1ccc2c(c1)C(c1ccc(OC)cc1)=C(C(=O)O)C(c1ccc3c(c1)OCO3)O2 (stereo unspecified) | 0.22 | 0.0044 | 50 |
| COc1cccc(C2=C(C(=O)O)C(c3ccc4c(c3)OCO4)Oc3ccccc32)c1 (stereo unspecified) | 2.8 | 0.7 |  |
| CC(C)Oc1ccc2c(c1)C(OCCCC#N)=C(C(=O)O)C(c1ccc3c(c1)OCO3)O2 (stereo unspecified) | 5.8 | 0.0068 |  |
| CCCCC1=C(C(N)=O)C(c2ccc3c(c2)OCO3)Oc2ccc(OC(C)C)cc21 (stereo unspecified) |  | 0.41 |  |
| CCCCOC1=C(C(=O)O)C(c2ccc3c(c2)OCO3)Oc2ccc(OCCC)cc21 (stereo unspecified) | 0.52 | 0.002 | 260 |
| CCCOc1ccc2c(c1)C(c1ccc3c(c1)OCO3)=C(C(=O)O)C(c1ccc(OC)cc1)O2 (stereo unspecified) | 0.072 | 0.22 |  |
| CCCOc1ccc2c(c1)OC(c1ccc3c(c1)OCO3)C(C(=O)O)=C2c1ccc(OC)cc1 (stereo unspecified) | 2.3 | 0.97 | 2.4 |
| CC(C)Oc1ccc2c(c1)C=C(C(=O)O)[C@H](c1ccc3c(c1)OCO3)O2 | > 100 |  | > 60 |
| CCCCOc1ccc2c(c1)C(c1ccc3c(c1)OCO3)=C(C(=O)O)C(c1cc(OC)ccc1OC)O2 (stereo unspecified) | 1.6 | 0.16 |  |
| C=CCCCOC1=C(C(=O)O)C(c2ccc3c(c2)OCO3)Oc2ccc(OC(C)C)cc21 (stereo unspecified) |  | 0.00033 |  |
| COC(=O)C1=C(c2ccc(OC)cc2)c2cc(OC(C)C)ccc2OC1c1ccc2c(c1)OCO2 (stereo unspecified) |  | > 10 |  |
| COc1ccc(C2=C(C(=O)O)C(c3ccc4c(c3)OCO4)Oc3ccc(OC)cc32)cc1 (stereo unspecified) | 0.54 | 0.074 | 7.3 |
| CCCCOC1=C(C(=O)O)C(c2ccc3c(c2)OCO3)Oc2cc(OCCC)ccc21 (stereo unspecified) | 2.8 |  |  |
| O=C(O)C1=C(c2ccc3c(c2)OCO3)c2ccccc2OC1c1ccc2c(c1)OCO2 (stereo unspecified) | 0.71 | 0.35 |  |
| CCCCOC1=C(C(=O)O)C(c2ccc3c(c2)OCO3)Oc2ccc(OC(C)C)cc21 (stereo unspecified) |  |  | 1900 |
| CCCCOc1ccc2c(c1)C(c1ccc3c(c1)OCO3)=C(C(=O)O)C(c1cccc(OC)c1)O2 (stereo unspecified) | 0.16 | 0.35 |  |

| SMILES | IC50 [1] [µM] | IC50 (Endothelin-1 receptor) [µM] | Ratio [2] |
| --- | --- | --- | --- |
| CCCCOc1ccc2c(c1)C(c1ccc3c(c1)OCO3)=C(C(=O)O)C(c1ccc(OC)c(OC)c1)O2 (stereo unspecified) | 0.4 | 0.81 |  |
| CCCCOc1ccc2c(c1)C(c1ccc3c(c1)OCO3)=C(C(=O)O)C(c1ccc(OC)cc1)O2 (stereo unspecified) | 0.043 |  |  |
| COc1ccccc1C1=C(C(=O)O)C(c2ccc3c(c2)OCO3)Oc2ccc(OC(C)C)cc21 (stereo unspecified) | 3.5 | 0.003 |  |
| CC(C)Oc1ccc2c(c1)C(c1ccc(C(C)C)cc1)=C(C(=O)O)C(c1ccc3c(c1)OCO3)O2 (stereo unspecified) | 0.75 | 0.0049 |  |
| COc1ccc(CCOC2=C(C(=O)O)C(c3ccc4c(c3)OCO4)Oc3ccc(OC(C)C)cc32)cc1 (stereo unspecified) | 0.2 | 0.003 |  |
| CCCC[C@@H]1c2cc(OC(C)C)ccc2O[C@H](c2ccc3c(c2)OCO3)[C@H]1C(=O)O |  | 0.077 |  |
| CC(C)Oc1ccc2c(c1)C(c1ccc(O)cc1)=C(C(=O)O)C(c1ccc3c(c1)OCO3)O2 (stereo unspecified) | 4.8 | 0.0041 |  |
| CCCCC1=C(C(=O)NS(C)(=O)=O)C(c2ccc3c(c2)OCO3)Oc2ccc(OC(C)C)cc21 (stereo unspecified) |  | 0.048 |  |
| CCCCOc1ccc2c(c1)C(c1ccc3c(c1)OCO3)=C(C(=O)O)C(c1ccccc1OC)O2 (stereo unspecified) | 0.76 | 0.13 |  |
| CCCCOC1=C(C(=O)O)C(c2ccc3c(c2)OCO3)Oc2cccc(OCCC)c21 (stereo unspecified) | 6 |  |  |
| O=C(O)C1=C(c2ccc(Cl)cc2)c2ccccc2OC1c1ccc2c(c1)OCO2 (stereo unspecified) | 5.8 | 0.8 |  |
| CCOC1=C(C(=O)O)C(c2ccc3c(c2)OCO3)Oc2ccccc21 (stereo unspecified) | 15 | 0.29 |  |
| CC(C)Oc1ccc2c(c1)C(c1ccccc1)=C(C(=O)O)C(c1ccc3c(c1)OCO3)O2 (stereo unspecified) |  | 0.003 |  |
| CCCCCCCOC1=C(C(=O)O)C(c2ccc3c(c2)OCO3)Oc2ccc(OC(C)C)cc21 (stereo unspecified) | 0.41 | 0.0047 |  |
| CCCCOc1ccc(C2Oc3ccc(OCCCC)cc3C(c3ccc4c(c3)OCO4)=C2C(=O)O)cc1 (stereo unspecified) | 3.6 | 5.2 |  |
| CCCCC1=C(c2nnn[nH]2)C(c2ccc3c(c2)OCO3)Oc2ccc(OC(C)C)cc21 (stereo unspecified) |  | 0.018 |  |
| CCCCOc1ccc2c(c1)C(c1ccc3c(c1)OCO3)=C(C(=O)O)C(c1ccc(OC3CCCC3)cc1)O2 (stereo unspecified) | 2.2 | 4.8 |  |
| CC(C)Oc1ccc2c(c1)C(Cl)=C(C(=O)O)C(c1ccc3c(c1)OCO3)O2 (stereo unspecified) | 7.2 | 0.012 |  |
| CC(C)Oc1ccc2c(c1)C(c1ccc(F)cc1)=C(C(=O)O)C(c1ccc3c(c1)OCO3)O2 (stereo unspecified) |  | 0.008 |  |
| COc1ccccc1C1=C(C(=O)O)C(c2ccc3c(c2)OCO3)Oc2ccccc21 (stereo unspecified) | 31 | 2.2 |  |
| COc1ccc([C@@H]2c3cc(OC(C)C)ccc3O[C@H](c3ccc4c(c3)OCO4)[C@H]2C(=O)O)cc1 | 3.4 | 0.0013 |  |
